Results as given in ChEMBL document CHEMBL3272276, “Synthesis and antimicrobial evaluation of substituted 5,6-dihydro-5-nitrouracils” (1976).
In brackets after ≈: the same amount, converted by molar mass. Activity calls are given as the source filed them. The calls are words filed in the database; no cut-off is given here.

Legend:
Staphylococcus aureus [1] = test: Antimicrobial activity against Staphylococcus aureus clinical isolate up to 0.4 umol/ml after 24 hrs by broth dilution assay; type: functional, organism-based
Summary of the method: (§1)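 Clinical isolate tested by broth dilution in chemically defined medium. Serial dilutions span 0.4 to 0.005 μmol/ml. Incubation is 24 h at 35°. MIC is taken as the highest dilution of compound that prevents visible growth.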

Escherichia coli [2] = test: Antimicrobial activity against Escherichia coli clinical isolate up to at 0.4 umol/ml after 24 hrs by broth dilution assay; type: functional, organism-based; summary of the method: as §1
Pseudomonas aeruginosa [3] = test: Antimicrobial activity against Pseudomonas aeruginosa clinical isolate up to 0.4 umol/ml after 24 hrs by broth dilution assay; type: functional, organism-based; summary of the method: as §1
Candida albicans = test: Antifungal activity against Candida albicans clinical isolate at 0.4 umol/ml after 24 hrs by broth dilution assay; type: functional, organism-based
Summary of the method: (§2)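 Clinical isolates were tested by broth dilution using serial dilutions in chemically defined medium over 0.4 to 0.005 µmol/ml. Plates were incubated for 24 h at 35°. MIC was taken as the highest dilution that prevented visible growth.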

Escherichia coli [4] = test: Antimicrobial activity against Escherichia coli clinical isolate after 24 hrs by broth dilution assay; type: functional; summary of the method: as §2
[5] = tested on: Trichophyton mentagrophytes; test: Antifungal activity against Trichophyton mentagrophytes clinical isolate at 0.4 umol/ml after 48 hrs by broth dilution assay; type: functional, organism-based
Summary of the method: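 The clinical dermatophyte isolate was tested by broth dilution using serial dilutions in chemically defined medium over 0.4 to 0.005 µmol/ml. Inhibition was read after 48 h at 30°. MIC was the highest dilution with no visible growth.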

Staphylococcus aureus [6] = test: Antimicrobial activity against Staphylococcus aureus clinical isolate after 24 hrs by broth dilution assay; type: functional; summary of the method: as §2
Pseudomonas aeruginosa [7] = test: Antimicrobial activity against Pseudomonas aeruginosa clinical isolate after 24 hrs by broth dilution assay; type: functional; summary of the method: as §2

| SMILES | Activity (Staphylococcus aureus [1]) | Activity (Escherichia coli [2]) | Activity (Pseudomonas aeruginosa [3]) | Activity (Candida albicans) | MIC (Escherichia coli [4]) [µM] | Activity [5] | MIC (Staphylococcus aureus [6]) [µM] | MIC (Pseudomonas aeruginosa [7]) [µM] |
| --- | --- | --- | --- | --- | --- | --- | --- | --- |
| O=c1[nH]c(=O)n(-c2ccc([N+](=O)[O-])cc2)cc1[N+](=O)[O-] | inactive | inactive | inactive |  |  |  |  |  |
| Cc1[nH]c(=O)[nH]c(=O)c1[N+](=O)[O-] | inactive | inactive | inactive |  |  |  |  |  |
| CCOC(=O)[C@H]1O[C@@H](n2cc([N+](=O)[O-])c(=O)[nH]c2=O)[C@H](O)[C@@H]1O | inactive | inactive | inactive |  |  |  |  |  |
| O=C1NC(=O)N(c2ccc([N+](=O)[O-])cc2)CC1[N+](=O)[O-] (stereo unspecified) | inactive | inactive | inactive |  |  |  |  |  |
| O=C1NCC([N+](=O)[O-])C(=O)N1 (stereo unspecified) | inactive | inactive | inactive |  |  |  |  |  |
| CCOC(=O)[C@H]1O[C@@H](N2CC([N+](=O)[O-])C(=O)NC2=O)[C@H](O)[C@@H]1O (stereo partly specified) | inactive | inactive | inactive |  |  |  |  |  |
| CC1NC(=O)NC(=O)C1[N+](=O)[O-] (stereo unspecified) | inactive | inactive | inactive |  |  |  |  |  |
| [N-]=[N+]=C1C(=O)NC(=O)NC1O (stereo unspecified) |  |  |  | inactive | 10 (≈ 1.56 µg/mL) | inactive | 20 (≈ 3.12 µg/mL) | 20 (≈ 3.12 µg/mL) |
| [N-]=[N+]=C1C=NC(=O)NC1=O |  |  |  | inactive | 20 (≈ 2.76 µg/mL) | inactive | 10 (≈ 1.38 µg/mL) | 40 (≈ 5.52 µg/mL) |
